Reference: ChEMBL document CHEMBL1140662, “Benzo[b]thiophene-based histone deacetylase inhibitors” (Bioorg Med Chem Lett, 2007)

What was measured:
Histone deacetylase 1 [1] = molecular target: T1, Histone deacetylase 1 (Homo sapiens, UniProt Q13547); experiment: Inhibition of HDAC1
Summary of the method: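 Epitope-tagged human HDAC1 complex, immuno-purified from stably expressing mammalian cells, tested against a commercial HDAC substrate. IC50 values are means of three experiments.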

[2] = Antiproliferative activity against mouse SC9 cells; type: functional, cell-based
Summary of the method: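 Murine erythroleukemia SC-9 cells were exposed to vehicle or increasing compound concentrations for 48 h, and proliferation was read by MTS assay. IC50 values are means of three experiments.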

Histone deacetylase 1 [3] = molecular target: T1, Histone deacetylase 1; experiment: Inhibition of HDAC1 at 10 uM

T1 sequence (Q13547 whole entry): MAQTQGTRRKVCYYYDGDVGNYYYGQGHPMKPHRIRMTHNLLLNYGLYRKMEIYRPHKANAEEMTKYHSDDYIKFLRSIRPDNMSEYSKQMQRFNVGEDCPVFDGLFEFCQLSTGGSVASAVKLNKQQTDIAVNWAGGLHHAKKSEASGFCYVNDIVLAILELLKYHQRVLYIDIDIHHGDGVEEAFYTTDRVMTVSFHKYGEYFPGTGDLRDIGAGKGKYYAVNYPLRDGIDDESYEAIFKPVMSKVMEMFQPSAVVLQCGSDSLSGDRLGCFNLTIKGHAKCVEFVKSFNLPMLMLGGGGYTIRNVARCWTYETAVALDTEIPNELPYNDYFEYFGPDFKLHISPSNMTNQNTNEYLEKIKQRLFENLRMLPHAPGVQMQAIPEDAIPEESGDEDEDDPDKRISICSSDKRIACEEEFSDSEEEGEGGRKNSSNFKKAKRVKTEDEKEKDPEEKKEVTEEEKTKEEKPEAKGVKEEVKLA

Row | SMILES | IC50 (Histone deacetylase 1 [1]) | IC50 [2] | inhibition (Histone deacetylase 1 [3])
1 | O=C(NCc1ccccc1)c1ccc2cc(C(=O)NO)sc2c1 | 55 nM | 1100 nM | 
2 | CCC(C(=O)Nc1ccc2cc(C(=O)NO)sc2c1)c1ccccc1 (stereo unspecified) | 40 nM | 225 nM | 
3 | O=C(NO)c1cc2cc(CNCc3ccccc3)ccc2s1 |  | 475 nM | 
4 | O=C(NO)c1cc2ccc(CNCc3ccccc3)cc2s1 | 50 nM | 160 nM | 
5 | O=C(NO)c1cc2cc(CNc3ccccc3)ccc2s1 | 175 nM | 4870 nM | 
6 | O=C(Cc1ccccc1)NCc1ccc2cc(C(=O)NO)sc2c1 | 70 nM | 1220 nM | 
7 | O=C(Cc1ccc(F)cc1)Nc1ccc2cc(C(=O)NO)sc2c1 | 20 nM | 230 nM | 
8 | O=C(NO)c1cc2ccc(CNc3ccccc3)cc2s1 | 45 nM | 1780 nM | 
9 | O=C(NO)c1cccs1 | 6600 nM |  | 
10 | O=C(NCc1ccc2cc(C(=O)NO)sc2c1)c1ccccc1 | 10 nM | 190 nM | 
11 | O=C(NO)c1csc2ccccc12 |  |  | 38%
12 | O=C(Cc1ccccc1)Nc1ccc2cc(C(=O)NO)sc2c1 | 10 nM | 220 nM | 
13 | O=C(CCc1ccccc1)Nc1ccc2cc(C(=O)NO)sc2c1 | 55 nM | 5580 nM | 
14 | O=C(Nc1ccccc1)c1ccc2sc(C(=O)NO)cc2c1 | 600 nM | 6140 nM | 
15 | O=C(NCc1ccccc1)c1ccc2sc(C(=O)NO)cc2c1 | 75 nM | 1700 nM | 
16 | O=C(NO)c1cc2ccc(CNCCc3ccccc3)cc2s1 | 128 nM | 455 nM | 
17 | O=C(NO)c1cc2cc(CNCCc3ccccc3)ccc2s1 | 200 nM | 945 nM | 
18 | COC(=O)c1ccc2cc(C(=O)NO)sc2c1 |  | 13900 nM | 
19 | O=C(NC(c1ccccc1)c1ccccc1)c1ccc2cc(C(=O)NO)sc2c1 | 285 nM | 2960 nM | 
20 | O=C(NCCc1ccccc1)c1ccc2sc(C(=O)NO)cc2c1 | 155 nM | 5330 nM | 
21 | O=C(NO)c1ccsc1 | 9700 nM |  | 
22 | O=C(Nc1ccc2cc(C(=O)NO)sc2c1)c1ccccc1 |  | 2900 nM | 
23 | COc1ccc(CC(=O)Nc2ccc3cc(C(=O)NO)sc3c2)cc1 | 20 nM | 205 nM | 
24 | CC[C@@H](C(=O)Nc1ccc2cc(C(=O)NO)sc2c1)c1ccccc1 | 60 nM | 530 nM | 
25 | CC[C@H](C(=O)Nc1ccc2cc(C(=O)NO)sc2c1)c1ccccc1 | 20 nM | 140 nM | 
26 | O=C(Cc1ccccc1)Nc1ccc2sc(C(=O)NO)cc2c1 | 30 nM | 1160 nM | 
